What all share (type): functional
Test [1] has as its system Mus musculus. Briefly: Minimum active dose(MAD) for decrease in norepinephrine (NE) / epinephrine(E) ratio was measured in mice (po). Summed up:
(§1)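 Male Charles River mice, 30–40 g, groups of five. Oral dosing in 1% methylcellulose twice daily for 7 days, plus a final morning dose. Killed 2 h later; adrenals homogenised in 0.4 N HClO4 and alumina-extracted. E and NE measured.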

Test [2] relates to Mus musculus. Briefly: Maximum inactive dose(MID) for decrease in norepinephrine (NE) / epinephrine(E) was measured in mice (po). The method, boiled down: as §1
Test [3] concerns Rattus norvegicus. Briefly: Phenylethanolamine N-methyl-transferase inhibition determined as of [3H]epinephrine biosynthesis in rats at 50 mg/kg (po).
Test [4] concerns Mus musculus. Briefly: Minimum active dose(MAD) for decrease in norepinephrine (NE) / epinephrine(E) was measured in mice (po). The method, boiled down:
as §1

Consider six molecules from ChEMBL document CHEMBL1121585, “Inhibitors of phenylethanolamine N-methyltransferase and epinephrine biosynthesis. 1. Chloro-substituted 1,2,3,4-tetrahydroisoquinolines” (J Med Chem, 1980).

By inhibition in vivo is commonly meant how much of the control response was suppressed.

Each structure is given as a SMILES string.

For the molecule `Clc1cccc2c1CNCC2`, the MAD in test [1] turned out to be 7.5 mg/kg. For the same molecule, the MID in test [2] amounted to 2.5 mg/kg. Also, the inhibition in vivo at 50 mg/kg in test [3] came out at 45%.

On to `Clc1ccc2c(c1)CNCC2`, for which the MAD in test [1] was 12.5 mg/kg. Besides, in test [2], the MID was 7.5 mg/kg. This molecule also gave an inhibition in vivo at 50 mg/kg in test [3] of 78%.

In turn, `Clc1cc(Cl)c2c(c1Cl)CNCC2` gave an MID in test [2] of 100 mg/kg. The same molecule registered an inhibition in vivo at 50 mg/kg in test [3] of 16%.

For the molecule `Clc1c(Cl)c(Cl)c2c(c1Cl)CCNC2`, the MAD in test [1] amounted to 100 mg/kg. The molecule further had an MID in test [2] of 25 mg/kg.

As for `Clc1ccc2c(c1Cl)CNCC2`, in test [4], the MAD was found to be 5 mg/kg. Besides, the MID in test [2] is 2.5 mg/kg.

For `Clc1cc2c(c(Cl)c1Cl)CNCC2`, the MID in test [2] was found to be 50 mg/kg. Also, in test [3], the inhibition in vivo at 50 mg/kg was 25%.
